In PMC2568025 (The Journal of Cell Biology, 2008):
Entries after “also recorded” stand apart in the source; their conditions may differ. Where a name gives a salt, the structure may show the parent alone. Bridge positions count the residues as written; N and C are the ends. Ends that are not written are not given here.

Key:
HEK-PR1 cells [1] = test: Single cell imaging of [Ca^2+]i; assay type: cell-based, human; conditions: single cell analyses
HEK-PR1 cells [2] = test: Potentiation of CCh-evoked Ca^2+ signals in cell populations; assay type: cell-based, human; conditions: for Δ [Ca^2+]i Maximal increase: potentiation of CCh-evoked Ca^2+ signal, 30-s stimulation; for potentiation of CCh-evoked Ca^2+ signals: qualitative; for effect of stimulus alone on [Ca^2+]i / Ca^2+ release (absence of CCh): somatostatin 1 μM; for increase in the sensitivity to CCh: PTH 100 nM 1 min, 8-Br-cAMP 10 mM 20 min; for effect on CCh-evoked Ca^2+ signals: 30 mM
HEK-PR1 cells [3] = test: cAMP production measured by RIA; assay type: cell-based, human; conditions: for Δ cAMP Maximal response: identical conditions to Ca^2+ assay (with CCh); for EC50: read-out: Δ cAMP EC50
HEK-PR1 cells [4] = test: Protein phosphorylation by Western blot with AbP; assay type: cell-based, human; conditions: H89 10 μM for 20 min
Outline: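 Cells treated with 8-Br-cAMP (10 mM, 20 min), FK (100 μM, 30 s) or PTH (100 nM, 30 s), alone or after H89 (10 μM, 20 min) or st-ht31 (100 μM, 30 min). Lysed at 4°C in Triton X-100 buffer, pH 7.4, with NaF, pyrophosphate and vanadate. Blots probed with anti-phospho Ser/Thr antibody. For IP3R, the immunoprecipitated receptor signal was normalised to IP3R3 and expressed relative to unstimulated cells (n = 3–4).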

IP3R = test: IP3-evoked Ca^2+ release from permeabilized cells
HEK-PR1 cells [5] = conditions: <100 μM; ref Short and Taylor, 2000; Tovey et al., 2003; cited from earlier work
PKA = conditions: ref He et al., 2003; cited from earlier work
[6] = Homo sapiens, read-out: Δ [Ca^2+]i EC50

In the case of `CC(C)NCC(O)c1ccc(O)c(O)c1` (racemic) [Isoproterenol, (±)-isoproterenol hydrochloride], the “cells that responded to CCh in which the Ca^2+ signal was potentiated” value (HEK-PR1 cells [1]) is reported as 80 ± 4%, the EC50 (HEK-PR1 cells [2]; [6]) is reported as 90 ± 24 nM and the “Δ [Ca^2+]i Maximal increase” value (HEK-PR1 cells [2]) is reported as 30 ± 6 nM. The “potentiation of CCh-evoked Ca^2+ signals” value (HEK-PR1 cells [2]) was “potentiated CCh-evoked Ca^2+ signals”, the “effect of stimulus alone on [Ca^2+]i / Ca^2+ release (absence of CCh)” value (HEK-PR1 cells [2]) was “no significant effect” and the “Δ cAMP Maximal response” value (HEK-PR1 cells [3]; 30-s stimulation) was 91 ± 15 fmol/sample. It also gave an EC50 (HEK-PR1 cells [3]; Homo sapiens) of 113 ± 43 nM.
With `Cl.Cl.O=S(=O)(NCCNC/C=C/c1ccc(Br)cc1)c1cccc2cnccc12` [H89, H89 dihydrochloride] the “effect of inhibition of PKA on responses of intact cells to 8-Br-cAMP” value (HEK-PR1 cells [2]; 10 μM H89, unpublished data) was “unaffected”, the “effect of H89 on sensitivity to isoproterenol” value (HEK-PR1 cells [2]; by competing for occupancy of β-adrenoceptors (Fig. S2 E)) was “decreased the sensitivity to isoproterenol” and the “effect on phosphorylation of proteins stimulated by PTH, FK and 8-Br-cAMP” value (HEK-PR1 cells [4]) was “prevented”.
With `CC(C)Cn1c(=O)n(C)c(=O)c2[nH]cnc21` [IBMX, 3-isobutyl-1-methylxanthine] the “effect of PDE inhibition on potentiated Ca^2+ signals” value (HEK-PR1 cells [2]; IBMX 1 mM for 20 min) was “slight inhibition”.
For human PTH(1–34), the “cells that responded to CCh in which the Ca^2+ signal was potentiated” value (HEK-PR1 cells [1]) was 99 ± 1%, the “increase in the sensitivity to CCh” value (HEK-PR1 cells [2]; intact cells) was “three- to fourfold” and the “Δ [Ca^2+]i Maximal increase” value (HEK-PR1 cells [2]) was 101 ± 14 nM. The EC50 (HEK-PR1 cells [2]; read-out: EC50 for PTH-mediated Ca^2+ signaling, after loss of AC6 (siRNA)) was 54 ± 5 nM, the EC50 (HEK-PR1 cells [2]; read-out: EC50 for PTH-mediated Ca^2+ signaling, before loss of AC6) was 63 ± 3 nM and the “effect of stimulus alone on [Ca^2+]i / Ca^2+ release (absence of CCh)” value (HEK-PR1 cells [2]) was “does not alone cause Ca^2+ release; also recorded: no significant effect”. The “Δ cAMP Maximal response” value (HEK-PR1 cells [3]; 30-s stimulation) was 6,662 ± 1232 fmol/sample and the EC50 (HEK-PR1 cells [3]; 30-s stimulation, with CCh) was 29 ± 7 nM.
For `CO[C@H]1C2OP(=O)(O)OC[C@H]2O[C@H]1n1c(Br)nc2c(N)ncnc21` (stereo partly shown) [8-Br-2′-O-methyladenosine-3′,5′-cAMP], the “effect on CCh-evoked Ca^2+ signals” value (HEK-PR1 cells [2]; intact cells) was “no effect”.
With `C=C[C@@]1(C)CC(=O)[C@@H]2[C@@]3(C)CCCC(C)(C)[C@@H]3[C@H](O)[C@H](OC(C)=O)[C@@]2(C)O1` [1,9-dideoxyforskolin] the “effect on [Ca^2+]i either alone or with CCh” value (HEK-PR1 cells [2]; 100 μM, unpublished data) was “no effect”.
With `CCCCC[C@H](O)/C=C/[C@H]1[C@H](O)CC(=O)[C@@H]1CCCCCCC(=O)O` [PGE1, Prostaglandin E1] the “potentiation of CCh-evoked Ca^2+ signals” value (HEK-PR1 cells [2]) was “potentiated CCh-evoked Ca^2+ signals”.
In the case of `Nc1ncnc2c1ncn2[C@@H]1O[C@@H]2COP(=O)(O)O[C@H]2[C@H]1O` [cAMP, cyclic adenosine monophosphate], the “increase in sensitivity of IP3-evoked Ca^2+ release” value (IP3R; permeabilized HEK cells, high concentrations of cAMP) is reported as about 4.5 fold and the “affinity of IP3R site for cAMP relative to that of PKA or CNGC” value (IP3R; ref Wong and Scott, 2004 for PKA or CNGC) is reported as ~20,000 times lower.
For “somatostatin (AGCKNFFWKTFTSC; disulfide 3-14 (inferred); ends not checked; UniProt P61278 103-116, looked up)”, the “effect of stimulus alone on [Ca^2+]i / Ca^2+ release (absence of CCh)” value (HEK-PR1 cells [2]) was “nor does”.
For `C=C[C@@]1(C)CC(=O)[C@]2(O)[C@@]3(C)[C@@H](O)CCC(C)(C)[C@@H]3[C@H](O)[C@H](OC(C)=O)[C@@]2(C)O1` [FK, forskolin], the “cells that responded to CCh in which the Ca^2+ signal was potentiated” value (HEK-PR1 cells [1]) was 95 ± 3%, the EC50 (HEK-PR1 cells [2]; [6]) was 8700 ± 2000 nM and the “Δ [Ca^2+]i Maximal increase” value (HEK-PR1 cells [2]) was 55 ± 5 nM. The “potentiation of CCh-evoked Ca^2+ signals” value (HEK-PR1 cells [2]) was “So too did”, the “effect of stimulus alone on [Ca^2+]i / Ca^2+ release (absence of CCh)” value (HEK-PR1 cells [2]) was “no significant effect” and the “Δ cAMP Maximal response” value (HEK-PR1 cells [3]; 30-s stimulation) was 236 ± 29 fmol/sample. The EC50 (HEK-PR1 cells [3]; Homo sapiens) was 3300 ± 400 nM.
In the case of `C[N+](C)(C)CCOC(N)=O` [CCh, Carbachol], the “cells that responded to CCh” value (HEK-PR1 cells [1]) is reported as 98 ± 1%.
For `Nc1ncnc2c1nc(Br)n2[C@@H]1O[C@@H]2COP(=O)(O)O[C@H]2[C@H]1O` [8-Br-cAMP], the “potentiation of Ca^2+ signals at low concentrations” value (HEK-PR1 cells [5]) is given as “did not significantly potentiate”, the “effect on CCh-evoked Ca^2+ signals” value (HEK-PR1 cells [2]; intact cells) is given as “similarly potentiated” and the “increase in the sensitivity to CCh” value (HEK-PR1 cells [2]; intact cells) is given as “three- to fourfold”. The EC50 (HEK-PR1 cells [2]; read-out: EC50 for potentiation of CCh-evoked Ca^2+ signals, intact cells, 1 mM CCh, 20-min preincubation) was 870000 ± 370000 nM, the EC50 (IP3R; read-out: EC50 for potentiation of IP3-evoked Ca^2+ release, permeabilized cells) was 324000 ± 45000 nM and the “concentrations that activate PKA” value (PKA) was under 100 µM.
With `Nc1nc2c(nc(Br)n2[C@@H]2O[C@@H]3COP(=O)(O)O[C@H]3[C@H]2O)c(=O)[nH]1` [8-Br-cGMP] the “effect on CCh-evoked Ca^2+ signals” value (HEK-PR1 cells [2]; intact cells) was “ineffective”.
